Results from ChEMBL document CHEMBL4152358, “In vitro and in vivo anti-inflammatory properties of imine resveratrol analogues” (Bioorg Med Chem, 2018).
Active and inactive are the calls of the source. The rule behind the calls is not given here.

Columns and labels:
RAW264.7 [1] = assay: Cytotoxicity against mouse RAW264.7 cells assessed as reduction in cell viability at 50 uM after 48 hrs by MTT assay; type: cell-based; details: raw264.7, 48 h
How it was run: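 RAW264.7 cells seeded at 2 x 10⁵/well and grown 24 h, then exposed to 25 or 50 µM (ethanol ≤1%) for 48 h. MTT 0.5 mg/mL added for 2 h at 37 °C, formazan dissolved in DMSO, OD read at 595 nm. Viability given relative to untreated control, mean SD.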

Peritoneal macrophage = assay: Cytotoxicity against C57/BL6 mouse peritoneal macrophages assessed as reduction in cell viability at 50 uM after 48 hrs by MTT assay; type: cell-based
Mus musculus [2] = assay: Antiinflammatory activity in Balb/c mouse ear edema model assessed as inhibition of croton oil-induced ear edema at 0.1 mg/ear administered topically immediately post croton oil treatment and measured after 4 hrs relative to control; type: functional
How it was run: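 Female Balb/c mice 8–10 weeks old (n = 6/group). 20 µL of 2.5% v/v croton oil applied to the inner surface of the right ear, acetone vehicle to the left. Treatment given topically straight after, 0.1 mg/ear in 20 µL, with acetone as negative control. Killed at 4 h and 6 mm plugs taken from both ears. Edema read as right minus left ear plug weight, mean S.D.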

Mus musculus [3] = assay: Antiinflammatory activity in croton oil-induced Balb/c mouse ear edema model assessed as inhibition of leucocyte infiltration at 0.1 mg/ear administered topically immediately post croton oil treatment and measured after 4 hrs by hematoxylin and eosin staining based light microscopic method; type: functional, organism-based
How it was run: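 Ear plugs from the 4 h croton oil edema test in Balb/c mice were fixed 24 h in 70% ethanol, kept in 10% formalin, paraffin-embedded and cut at 4 µm. Sections stained with H&E and leucocyte infiltration judged qualitatively by light microscopy at 400x.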

[4] = Antioxidant activity assessed as DPPH radical scavenging activity after 30 mins by spectrophotometric method; type: functional
How it was run: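 Left 30 min at room temperature in the dark and absorbance read at 510 nm. IC50 taken graphically from the linear range of the concentration versus scavenging plot. Run twice, each in triplicate.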

RAW264.7 [5] = assay: Antiinflammatory activity in mouse RAW264.7 cells assessed as inhibition of LPS/IFNgamma-induced NO production by measuring NO levels incubated with LPS/IFNgamma for 1 hr followed by compound addition measured after 48 hrs by Griess assay (reference value: 55 +/- 2.6 microM); type: functional
RAW264.7 [6] = assay: Antiinflammatory activity in mouse RAW264.7 cells assessed as inhibition of LPS-induced CCL-2 production by measuring CCL-2 levels incubated with LPS for 1 hr followed by compound addition measured after 48 hrs by ELISA (reference value: 12.73 +/- 0.10 ng/ml); type: functional
J774.A1 = assay: Antiinflammatory activity in mouse J774A.1 cells assessed as inhibition of LPS-induced IL-1beta production by measuring IL-1beta levels incubated with LPS for 1 hr followed by compound addition measured after 24 hrs by ELISA (reference value: 382.3 +/- 50 pg/ml); type: functional
RAW264.7 [7] = assay: Antiinflammatory activity in mouse RAW264.7 cells assessed as inhibition of LPS-induced IL-6 production by measuring IL-6 levels incubated with LPS for 1 hr followed by compound addition measured after 48 hrs by ELISA (reference value: 2.9 +/- 0.3 ng/ml); type: functional
RAW264.7 [8] = assay: Antiinflammatory activity in mouse RAW264.7 cells assessed as inhibition of LPS-induced IL-12 production by measuring IL-12 levels incubated with LPS for 1 hr followed by compound addition measured after 48 hrs by ELISA (reference value: 4839.2 +/- 2.2 pg/ml); type: functional
RAW264.7 [9] = assay: Antiinflammatory activity in mouse RAW264.7 cells assessed as inhibition of LPS-induced TNFalpha production by measuring TNFalpha levels incubated with LPS for 1 hr followed by compound addition measured after 48 hrs by ELISA (reference value: 58.6 +/- 7.4 ng/ml); type: functional
Murine T-cell line = assay: Antiproliferative activity against Con-A-induced T cells isolated from splenocytes of C57/BL6 mouse at 50 uM incubated with Con-A for 1 hr followed by compound addition measured after 72 hrs by MTT assay; type: functional, cell-based
How it was run: (§1)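 C57BL/6 splenocytes (1x10⁵/well) cultured in RPMI 1640 with 10% FBS. Stimulated 1 h with Con A 5 µg/mL (T cells) or E. coli LPS 1 µg/mL (B cells) at 37°C, 5% CO₂. Treated at 50 µM and cultured 72 h more, then read by MTT. Expressed as % proliferation relative to untreated stimulated cells.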

B-cell line = assay: Antiproliferative activity against LPS-induced B cells isolated from splenocytes of C57/BL6 mouse at 50 uM incubated with LPS for 1 hr followed by compound addition measured after 72 hrs by MTT assay; type: functional, cell-based; how it was run: as §1
RAW264.7 [10] = assay: Immunomodulatory activity in LPS-stimulated mouse RAW264.7 cells assessed as decrease in CD80 expression at 50 uM incubated with LPS for 1 hr followed by compound addition measured after 24 hrs by flow cytometry; type: functional, cell-based
How it was run: (§2)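 RAW 264.7 cells (4 x 10⁵/well, triplicate) given E. coli LPS 1 µg/mL for 1 h, then treated at 50 µM for 24 h. Cells Fc-blocked with anti-CD16/32 and stained with FITC anti-CD80, anti-CD86 or anti-MHC II (I-A^b). Two independent experiments.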

RAW264.7 [11] = assay: Immunomodulatory activity in LPS-stimulated mouse RAW264.7 cells assessed as decrease in MHC-2 expression at 50 uM incubated with LPS for 1 hr followed by compound addition measured after 24 hrs by flow cytometry; type: functional, cell-based; how it was run: as §2
RAW264.7 [12] = assay: Antiinflammatory activity in mouse RAW264.7 cells assessed as inhibition of LPS/IFNgamma-induced NO production at 50 uM incubated with LPS/IFNgamma for 1 hr followed by compound addition measured after 48 hrs by Griess assay relative to control; type: functional
RAW264.7 [13] = assay: Immunomodulatory activity in LPS-stimulated mouse RAW264.7 cells assessed as decrease in CD86 expression at 50 uM incubated with LPS for 1 hr followed by compound addition measured after 24 hrs by flow cytometry; type: functional, cell-based; how it was run: as §2
Mus musculus [14] = assay: Effect on IL-1beta production in ear tissue of croton oil-induced Balb/c mouse ear edema model at 0.1 mg/ear administered topically immediately post croton oil treatment by ELISA; type: functional, organism-based
How it was run: (§3)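 Half of each ear plug from the 4 h croton oil edema test (topical 0.1 mg/ear) was homogenized in extraction buffer (BSA 0.5%, PMSF 0.1%, […], EDTA 10mM, aprotinin 20kIU/ml) and spun at 440g for 15 min at 4 °C. IL-1β, IL-6 or CCL-2 in the supernatant measured by ELISA.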

Mus musculus [15] = assay: Inhibition of myeloperoxidase activity in ear tissue of croton oil-induced Balb/c mouse ear edema model at 0.1 mg/ear administered topically immediately post croton oil treatment by spectrophotometric method; type: functional, organism-based
How it was run: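 Ear tissue homogenized in PBS and the pellet resuspended in 0.5% HTAB, then given 3 freeze/thaw cycles. Cleared supernatant mixed 1:1 with 6 mM o-phenylenediamine in 10 mM citrate pH 4.5, with 20% H₂O₂ added. Stopped after 15 min with 1 M H₂SO₄ and read spectrophotometrically.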

Mus musculus [16] = assay: Inhibition of IL-6 production in ear tissue of croton oil-induced Balb/c mouse ear edema model at 0.1 mg/ear administered topically immediately post croton oil treatment by ELISA; type: functional, organism-based; how it was run: as §3
Mus musculus [17] = assay: Inhibition of CCL-2 production in ear tissue of croton oil-induced Balb/c mouse ear edema model at 0.1 mg/ear administered topically immediately post croton oil treatment by ELISA; type: functional, organism-based; how it was run: as §3

Row | Structure (SMILES) | Activity (RAW264.7 [1]) | Activity (Peritoneal macrophage) | IC50 [4] | Activity (RAW264.7 [5]) | Activity (RAW264.7 [6]) | Activity (J774.A1) | Activity (RAW264.7 [7]) | Activity (RAW264.7 [8]) | Activity (RAW264.7 [9]) | Activity (Murine T-cell line) | Activity (B-cell line) | Activity (RAW264.7 [10]) | Activity (RAW264.7 [11]) | inhibition at 50 µM (RAW264.7 [12]) | further results
1 | COc1ccc(/C=N/Nc2ccc([N+](=O)[O-])cc2[N+](=O)[O-])cc1O | Toxic | Toxic |  |  |  |  |  |  |  |  |  |  |  |  | 
2 | C[C@@H]1C[C@H]2[C@@H]3CCC4=CC(=O)C=C[C@]4(C)[C@@]3(F)[C@@H](O)C[C@]2(C)[C@@]1(O)C(=O)CO [DEXAMETHASONE] |  |  |  |  |  |  |  |  |  |  |  |  |  |  | inhibition (INH) (Mus musculus [2]): 90%; inhibition of leucocyte infiltration (qualitative) (Mus musculus [3]): Active
3 | COc1ccc(/C=N/Nc2ccccc2)c(O)c1 | Toxic | Toxic |  |  |  |  |  |  |  |  |  |  |  |  | 
4 | O=C(O)c1ccc(/C=N/Nc2ccccc2)cc1 | Toxic | Toxic |  |  |  |  |  |  |  |  |  |  |  |  | 
5 | O=[N+]([O-])c1ccc(/C=N/c2ccccc2S)cc1 | Toxic | Toxic |  |  |  |  |  |  |  |  |  |  |  |  | 
6 | Oc1ccccc1/C=N/c1ccccc1O |  |  | 35.9 µM | 5.9 µM | 7.2 ng/mL | 62.3 pg/mL | 2.5 ng/mL | 5.5 pg/mL | 58.4 ng/mL | Active | Active | inactive | inactive | 90% | 
7 | O=C(O)c1ccc(/C=N/c2ccccc2O)cc1 |  |  | 36.6 µM | 9.5 µM | 3.7 ng/mL | 53.4 pg/mL | 2.2 ng/mL | 12.7 pg/mL | 30.6 ng/mL | Active | Active | Active | inactive | 90% | Activity (RAW264.7 [13]): Active; inhibition (INH) (Mus musculus [2]): 40%; inhibition of leucocyte infiltration (qualitative) (Mus musculus [3]): Active; Activity (Mus musculus [14]): inactive; inhibition (Mus musculus [15]): Active; inhibition (Mus musculus [16]): Active; inhibition (Mus musculus [17]): Active
8 | Oc1ccc(/C=N/c2ccccc2O)c(O)c1 |  |  | 49.1 µM | 14.6 µM | 5.5 ng/mL | 188.3 pg/mL | 2.3 ng/mL | 9.3 pg/mL | 44.8 ng/mL |  |  | Active | inactive | 90% | 
9 | O=[N+]([O-])c1ccc(N/N=C/c2cc(Br)ccc2O)c([N+](=O)[O-])c1 | Toxic | Toxic |  |  |  |  |  |  |  |  |  |  |  |  | 
10 | COc1ccc(/C=N/c2ccccc2O)cc1 |  |  | 45.8 µM | 4.8 µM | 7.9 ng/mL | 88.2 pg/mL | 2.1 ng/mL | 4.7 pg/mL | 44.2 ng/mL | Active | Active | Active | inactive | 90% | Activity (RAW264.7 [13]): Active; inhibition (INH) (Mus musculus [2]): 40%; inhibition of leucocyte infiltration (qualitative) (Mus musculus [3]): Active; Activity (Mus musculus [14]): inactive; inhibition (Mus musculus [15]): Active; inhibition (Mus musculus [16]): Active; inhibition (Mus musculus [17]): Active
11 | O=C(O)c1ccccc1/C=N/c1ccccc1O |  |  | 34.1 µM | 22.6 µM | 6.1 ng/mL | 76.7 pg/mL | 2.3 ng/mL | 34 pg/mL | 57.4 ng/mL | Active | Active | inactive | inactive |  | 
12 | COc1ccc(/C=N/c2ccccc2O)cc1O |  |  | 34.5 µM | 8.1 µM | 9.7 ng/mL | 120.3 pg/mL | 2.4 ng/mL | 7.7 pg/mL | 60.5 ng/mL |  |  | Active | inactive | 90% | 
13 | O=C(O)c1ccc(/C=N/Nc2ccc([N+](=O)[O-])cc2[N+](=O)[O-])cc1 | Toxic | Toxic |  |  |  |  |  |  |  |  |  |  |  |  | 
